Measurements published in paper PMC2841013 (Biochemistry, 2010).
Entries after “also recorded” stand apart in the source; their conditions may differ.

How the values were obtained:
[1] = tested on: JUN; experiment: Coiled-coil array vs JUN; type: binding, human; conditions: BZLF1 probe 1280 nM
[2] = tested on: CEBPA; experiment: Coiled-coil array vs CEBPA; type: binding, human; conditions: BZLF1; leucine-zipper regions; probe 1280 nM
How it was run: (§1)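 Leucine-zipper regions of human bZIPs and viral proteins were expressed in E. coli RP3098, purified denaturing via Ni-NTA then reverse-phase HPLC, and printed on aldehyde glass slides. The fluorescently labelled BZLF1 zipper was probed at 1280 nM in phosphate buffer with GdnHCl. Each measurement averaged 8 background-corrected spots and was reported as Sarray or arrayscore, −log(F/Fmax), with F as intensity minus the probe's median signal.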

[3] = tested on: FOS; experiment: Coiled-coil array vs FOS; type: binding, human; conditions: BZLF1 probe 1280 nM
How it was run: as §1

[4] = tested on: 33 representative human bZIPs; experiment: Coiled-coil array, panel of human bZIPs; type: binding
[5] = tested on: CEBPA (C/EBPα); conditions: cited from earlier work
[6] = tested on: BZLF1; experiment: Coiled-coil array, BZLF1 self-association; type: binding, Epstein-Barr virus; conditions: BZLF1 leucine zipper; probe 1280 nM
[7] = tested on: MAFG on MARE DNA; experiment: Gel-shift with MAFG on MARE DNA; type: binding, human; conditions: MAFG 4 nM, HBZLZ 4, 40, 400, or 4000 nM
[8] = tested on: MAFB on MARE DNA; experiment: Gel-shift with MAFB on MARE DNA; type: binding, human; conditions: MAFB 4 nM, HBZLZ 4, 40, 400, or 4000 nM
[9] = target: Q9DGW5; conditions: other: circular dichroism

BZLF1: bZIP protein encoded by Epstein-Barr virus (LLQHYREVAAAKSSENDRLRLLLKQM; fluorescently labeled when used as solution probe on the arrays (dye and site not stated); left off: His tag (from the vector pDEST17, modified versions, and the Ni-NTA purification), end not stated,)
interaction on array [1]: not observed to interact on the arrays | interaction on array [2]: this pairing was not observed in our array experiments | interaction on array [3]: not observed to interact on the arrays | interaction with human bZIPs on array ([4]; BZLF1 leucine zipper, probe concentration 1280 nM, average of 8 spots): not to interact with any human bZIP peptides; also recorded: display almost exclusive homo-association | interaction with CEBPA [5]: interact with many viral and cellular proteins including the human bZIP CEBPA (C/EBPα) | self-association on array [6]: observed to self-associate strongly

HBZLZ: leucine-zipper-only version of HBZ (DGYTRQLEGEVESLEAERRKLLQEKEDLMGEVNYWQGRLEAMWLQ; fluorescently labeled when used as solution probe on the arrays (dye and site not stated); left off: His tag (from the vector pDEST17, modified versions, and the Ni-NTA purification), end not stated,)
amount of MAFG bound to DNA [7]: The amount of MAF protein bound to DNA was decreased, though a higher concentration of HBZLZ was required. No additional complex was detected | amount of MAFB bound to DNA [8]: The amount of MAF protein bound to DNA was decreased, though a higher concentration of HBZLZ was required. No additional complex was detected

BZLF1CT: BZLF1 construct with the C-terminal extension (LLQHYREVAAAKSSENDRLRLLLKQMCPSLDVDSIIPRTPDVLHEDLLNF; fluorescently labeled when used as solution probe on the arrays (dye and site not stated))
interaction with human bZIPs on array ([4]; construct with the C-terminal extension): did not interact strongly with any human proteins

B1: MEQ bZIP domain (protein)
chain: KQKLERRRKRNRDAARRRRRKQTDYVDKLHEACEELQRANEHLRKEIRDLRTECTSLRVQLACH
Tm (homo-association) [9]: for MEQ was 35.2 °C
